Screening data (PubChem)
NadD inh – inhibitors of S. aureus NadD, primary screen, biochemical, colorimetric, uHTS; hit rate 0.78% among 360,000; inhibition, % at 20 µM; purified NadD enzyme, colorimetric absorbance read-out; in the data active = inhibition above about 26%
rCAG binder – binders of r(CAG) RNA repeats, primary screen, biochemical, fluorescence | r(CAG) RNA repeat, TO-PRO-1 dye displacement fluorescence | inhibition, % at 3 µM | hit rate 1.3% among 370,000;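 active = inhibition above the plate cutoff, the mean of all test compounds on that plate plus 3 SD, cut at about 35% in these data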;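 also: higher means more dye released from RNA so lower well fluorescence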
ARFGAP1 inh – inhibitors of rat ARFGAP1 GAP activity, primary screen, biochemical, fluorescence polarization, GDP tracer | ADP-ribosylation factor GTPase-activating protein 1 (Rattus norvegicus), Q62848 | Arfgap1-stimulated ARF1 GTP hydrolysis, GDP FP detection | inhibition, % at 16.5 µM | hit rate 0.26% among 360,000;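 active = inhibition above a per-plate limit, mean inhibition of low control wells plus 3 SD, cut at about 25% in these data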
Target sequence (Q62848 1-136 limits assumed): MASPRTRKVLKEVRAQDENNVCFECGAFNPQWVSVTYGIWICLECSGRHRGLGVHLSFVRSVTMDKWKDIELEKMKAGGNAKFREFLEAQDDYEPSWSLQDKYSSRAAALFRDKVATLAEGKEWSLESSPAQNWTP
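System: truncated rat Arfgap1 GAP domain / Medium: HEPES-based buffer, pH 7.5 / Also added: N-terminally truncated human ARF1-GTP substrate / Incubation: enzyme reaction 120 min at 25 °C after 20 min preincubation / Measured by: FP of antibody-bound GDP Alexa 633 tracer, ex 620/em 688 nm / Replicates: singlicate, each compound tested once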
ASAP1 GAP inh – inhibitors of human ASAP1 ArfGAP activity, primary screen, biochemical, fluorescence polarization; Arf-GAP with SH3 domain, ANK repeat and PH domain-containing protein 1 (Homo sapiens), …; ASAP1-stimulated ARF1 GTP hydrolysis, GDP FP detection; inhibition, % at 16.5 µM; hit rate 0.19% among 360,000; in the data active = inhibition above about 25%
Target sequence (Q9ULH1 325-724 limits assumed): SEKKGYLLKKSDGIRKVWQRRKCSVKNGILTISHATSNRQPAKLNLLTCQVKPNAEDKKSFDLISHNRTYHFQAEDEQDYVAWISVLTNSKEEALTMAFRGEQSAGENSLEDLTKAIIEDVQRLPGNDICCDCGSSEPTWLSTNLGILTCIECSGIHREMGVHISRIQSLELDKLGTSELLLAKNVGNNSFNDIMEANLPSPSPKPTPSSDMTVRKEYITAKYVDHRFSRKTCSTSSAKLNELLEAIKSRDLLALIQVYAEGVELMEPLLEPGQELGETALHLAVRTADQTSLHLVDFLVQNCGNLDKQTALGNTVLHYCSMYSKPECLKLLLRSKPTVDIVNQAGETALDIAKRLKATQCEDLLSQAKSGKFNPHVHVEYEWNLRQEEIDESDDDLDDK
NadD conf – inhibitors of S. aureus NadD, confirmation, biochemical, colorimetric, single concentration; hit rate 13% among 2,000; AID 624309, 2012; purified S. aureus NadD, colorimetric enzyme assay; inhibition, % at 20 µM; shares compounds with NadD inh; in the data active = inhibition mostly above about 42%, no sharp cut-off; inactive = mostly below about 42%
A number is an active result; n = inactive; x = not tested or not shown; + = active, no number; ! = a repeat was not active. Shown are actives, neighbours in structure and some others; about 2.2% of the full set was active somewhere.

SMILES | NadD inh | rCAG binder | ARFGAP1 inh | ASAP1 GAP inh | NadD conf
COc1cccc(N2CCN(CC(=O)NCc3ccc(F)cc3)CC2)c1 | x | n | x | x | x
C=CC#CC[N+]1(CC#Cc2ccccc2)CCOCC1 | 44 | n | 97 | 87 | n
O=C(Nc1ccc2ccccc2c1)C(c1ccccc1)n1c(=O)c(-c2cc3ccccc3[nH]2)nc2ccccc21 (centres undefined) | x | n | n | n | x
Cc1nc(S/C(=C\c2ccc(OCc3ccccc3Cl)cc2)C(=O)O)n[nH]1 | 63 | n | n | n | n
COc1ccc(/C=N/Nc2nc(-c3cccnc3)nc3ccccc23)cc1OC | n | n | n | n | x
CC(C)OC(=O)[C@@H](Cc1ccccc1)N[C@H](/C=C/c1ccccc1)[C@@H](O)Cc1ccccc1 | x | n | n | n | x
O=C1[C@H]2[C@@H](/C=C/c3ccccc3)N3C(=O)CN(Cc4ccccn4)C(=O)[C@@]3(Cc3ccccc3)[C@H]2C(=O)N1c1ccccc1 | n | n | n | n | x
Cc1ccc(N2C(=O)C3N=NN(CC(=O)N4N=C(c5ccccc5)CC4c4ccccc4)C3C2=O)cc1 (centres undefined) | 43 | n | n | n | n
O=C(Nc1ccccc1N1CCCC1)C1CCCO1 (centres undefined) | n | n | n | n | x
Cc1cc(C)c(S(=O)(=O)N2C[C@H]3CON(C)[C@H]3C[C@H]2c2ccc(-n3ccnc3)cc2)c(C)c1 | x | n | n | n | x
O=C(O)/C=C/c1cn(-c2ccccc2)nc1-c1ccc(-c2ccc([N+](=O)[O-])cc2)o1 | 49 | n | n | n | n
Cc1cc(NCCCCCCCNc2cc(C)nc3cc([N+](=O)[O-])ccc23)c2ccc([N+](=O)[O-])cc2n1 | 66 | n | + | 108 | 65
O=C(c1ccc(Cl)c(S(=O)(=O)Nc2ccccc2C(=O)N2CCc3ccccc3C2)c1)N1CCc2ccccc2C1 | 46.9 | n | n | n | n
CCOc1ccc(CCN2C(=S)N([C@@H](CC(C)C)CN3CCC[C@@H]3CN3C(=S)NC[C@@H]3Cc3ccccc3)C[C@@H]2Cc2ccc(O)cc2)cc1 | 36 | n | n | n | n
COc1ccc(Cl)cc1Nc1nc(-c2sc(NC(=O)C(C)(C)C)nc2C)cs1 | 38.8 | n | n | n | n
O=[N+]([O-])c1ccc(Nc2nc(N/N=C/c3cccc(F)c3)nc(N3CCCC3)n2)cc1 | 38 | n | n | n | n
NN1C(=O)/C(=C2/Sc3ccccc3N2CCCS(=O)(=O)O)SC1=S | n | n | n | n | x
CC(C)C[C@@H]1COc2cc(NCCO)ccc2S(=O)(=O)N1 | x | n | n | n | x
O=[N+]([O-])c1cccc(S(=O)(=O)Nc2cccc(-c3ccc(N4CCCC4)nn3)c2)c1 | n | n | n | n | x
Cc1ccc(-n2c(SCC(=O)Nc3ccc(Oc4ccccc4)cc3)nnc2-c2cccc(C)c2)cc1 | x | n | x | x | x
O=C1Nc2cc(C(=O)NCCN3CCCCCC3)ccc2S/C1=C\c1ccccc1 | 44 | n | n | n | n
O=C(Nc1nnc(C2CC2)s1)c1ccc(Cl)c(S(=O)(=O)N2CCc3ccccc3C2)c1 | 33 | n | n | n | n
Cc1noc(NS(=O)(=O)c2ccc(NC(=O)C(Cl)(Cl)Cl)cc2)c1C | n | n | n | n | x
COC(=O)C[C@@H]1CC[C@H]2[C@@H](COc3ccc(NC(=O)c4ccc(Cl)cc4)cc3C(=O)N2C)O1 | x | n | x | x | x
O=C(O)Cc1sc(N/N=C\c2ccccc2)nc1-c1ccccc1 | 47 | 44 | n | n | 55
SMILES | NadD inh | rCAG binder | ARFGAP1 inh | ASAP1 GAP inh | NadD conf
COc1ccc([C@@H]2CC(=O)[C@@H]3CN(S(=O)(=O)c4ccc(Cl)cc4)[C@H](c4ccc(C)cc4)C[C@@H]3N2S(=O)(=O)c2ccccc2)cc1 | 30.3 | n | n | n | n
Cc1ccc(C)c(N2CCN(c3ccc4cc(S(=O)(=O)N5CCCCC5)ccc4n3)CC2)c1 | 32 | n | n | n | n
CCOc1ccccc1N1CCN(S(=O)(=O)c2ccc3c4c(cccc24)C(=O)N3)CC1 | 30 | 37 | n | n | n
Cc1ccc(-c2nc3c4ccccc4ccn3c2Cc2ccccc2C(F)(F)F)cc1 | 31 | n | n | n | n
CCOC(=O)c1ccc(N2N=C(C)/C(=C/C=C/c3ccco3)C2=O)cc1 | n | n | n | n | x
O=C(NC[C@H]1CCCO1)c1cccc2c1C(=O)c1ccc(-c3ccc(F)cc3OCc3ccccc3)cc1S2(=O)=O | n | n | n | n | x
C#CCOCCOCCOCCNc1nc(N2CCN(C(=O)Cn3cc(CCCN=C(N)N)nn3)CC2)nc(N2CCN(C(=O)[C@H]([C@@H](C)CC)n3cc(CCCCN)nn3)CC2)n1 | n | n | n | n | x
O=C1c2ccc(-c3ccc(F)cc3OCc3ccccc3)cc2S(=O)(=O)c2cccc(C(=O)N3CCN(c4ncc(Cl)cc4Cl)CC3)c21 | 61 | n | n | n | n
CC(OC(=O)c1cc2ccccc2cc1O)C(=O)Nc1ccc(S(N)(=O)=O)cc1 (centres undefined) | n | n | n | n | x
CCc1cc2c(=O)nc3n(c2s1)Cc1ccccc1/C3=C(/O)c1ccccc1Cl | 32 | n | n | n | n
Cc1cccc(/C=N/NC(=O)c2cc(-c3cccnc3)nc3c2c(C)nn3-c2ccccc2)c1 | 36.5 | n | n | n | n
CCOC(=O)/C=c1\s/c(=C\c2ccc3cc(OC)ccc3c2)c(=O)n1CC(=O)NCc1ccc2c(c1)OCO2 | 33 | n | n | n | n
CN(C)c1ccc(-c2cccc(C3CC=CC4C3C(=O)N(Cc3ccccc3)C4c3ccc(C(F)(F)F)cc3)c2)cc1 (centres undefined) | 31.1 | n | n | n | n
Cc1cccc(N2CCN(c3ccc4cc(S(=O)(=O)N5CCCCC5)ccc4n3)CC2)c1C | 29 | n | n | n | n
COC(=O)C1=C(C)N(Cc2ccccc2C(F)(F)F)C(=NCc2ccccc2C(F)(F)F)NC1c1ccc(F)cc1 (centres undefined) | x | n | n | n | x
COc1ccc(OC)c(/C=C2\SC(=S)N(Cc3cccnc3)C2=O)c1 | n | n | n | n | x
CCOc1ccc(C(=O)Nc2cccc(C(=O)O)c2C)cc1Cl | n | n | n | n | x
COc1ccc2c(c1)[C@H]1[C@H](CO2)[C@H](c2ccccc2)[C@]2(C)C(=O)N(Cc3ccc(C)cc3)CC(=O)N12 | n | x | x | x | x
Cc1cc(-c2csc(N)n2)c(C)n1CCC(C)C | 34.1 | n | n | n | n
N#C/C(=C\c1cccn1S(=O)(=O)c1cccc([N+](=O)[O-])c1)S(=O)(=O)c1ccc(F)cc1 | n | n | n | n | x
CCc1cc2c(=O)nc3n(c2s1)Cc1ccccc1/C3=C(/O)c1ccc(F)cc1 | 36 | n | n | n | n
COc1ccc(-c2cc(C(=O)Nc3cc(OC)cc(C(=O)Nc4cccc(C(F)(F)F)c4)c3)[nH]n2)cc1 | 40! | n | n | n | n
CC(C)C[C@H]1CNC(=O)C(=O)N1C[C@@H]1CCCN1C[C@H](Cc1ccc(O)cc1)N1C[C@H](Cc2ccccc2)N(CC2CCCCCC2)C(=O)C1=O | 33.8 | n | n | n | n
